# Rows were chosen to be rich in hits. Some 1.8% of all compounds tested hit in one or more screens of this group.
# STAT3 act = IL-6 driven STAT3 reporter potentiators, primary screen, U3A cells, luciferase, luminescence, MLSCN library; IL-6 STAT3-luciferase reporter; 100% = signal with IL-6 EC80 alone; activation (% of control), % at 5.6 µM; 190,000 tested, 0.91% active;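 active = activation above the screen-wide mean of compound activation plus 3 SD, cut at about 130% in these data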
#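 System – human U3A cells carrying STAT3-luciferase construct · Probe or stimulus – Interleukin-6, 33 ng/mL · Schedule – compound 1 h, then IL-6 6 h at 37 °C · Signal – luminescence from STAT3-driven luciferase reporter · Evaluation – percent of IL-6-only median luminescence · Benchmarks – IL-6-only high control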
# PPC-1+TRAIL kill = compounds killing PPC-1 cancer cells with TRAIL present, primary screen, TRAIL potentiator project, ATPLite luminescence, uHTS; cell killing (% activity), % at 4 µM or 5 µM; 220,000 tested, 0.41% active; PPC-1 cells + TRAIL, ATPLite viability luminescence;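 active = cell killing above 50% in the first pass at 4 µM, then a duplicate retest at 5 µM averaging 50% or more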
# TRAIL sens C8 = viability loss with TRAIL in NB7+C8 cells, primary screen, TRAIL sensitizer project, cell-based, ATPlite luminescence; inhibition (viability loss, TRAIL sensitization), % at 10 µM; 360,000 tested, 1% active;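 active = compounds causing at least 50% loss of cell viability in the single-dose screen, relative to plate controls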
# STAT3 inh-1 = IL-6 driven STAT3 reporter inhibitors, primary screen, U3A cells, luciferase, luminescence, MLSCN library | 190,000 tested, 0.89% active | IL-6 STAT3-luciferase reporter; host cell line lacks STAT1 | inhibition, % at 5.5 µM;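 active = inhibition above the mean inhibition across all screened compounds plus 3 SD, cut at about 44% in these data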
# STAT1 inh = STAT1 signaling inhibitors, primary screen, cell-based, HTS, luciferase reporter. NIH 3T3 STAT1-luciferase reporter, IFN-gamma, luminescence. inhibition, % at 5.5 µM. 200,000 tested, 0.35% active;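 active = inhibition above a set limit, the mean inhibition across all tested compounds plus 3 SD, cut at about 34% in these data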
# STAT3 inh-2 = STAT3 reporter inhibitors, retest of hits, confirmation, U3A cells, luciferase, luminescence | shares compounds with STAT3 inh-1 | IL-6 STAT3 luciferase reporter; cell line lacks STAT1 | inhibition, % at 5.7 µM | 1,200 tested, 45% active | AID 1265, 2008;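 active = inhibition above the hit cutoff computed for the primary STAT3 screen, cut at about 44% in these data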
# NFkB inh STAT3ct = NF-kB reporter inhibitors in human cells, confirmation, counter-screen for STAT3 inhibitor project, cell-based, HEK293T, luciferase, TNF-alpha stimulus; shares compounds with STAT3 inh-1; TNF-alpha induced; inhibition, % at 5.7 µM; 1,200 tested, 36% active;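 active = inhibition above the mean of solvent-only control wells plus 3 SD, cutoff set per campaign, cut at about 13% in these data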
# STAT1 inh 2 = STAT1 reporter inhibitors, IFN-gamma induced, confirmation, counter-screen for STAT3 inhibitor project, cell-based, NIH 3T3, luciferase luminescence; 1,200 tested, 27% active; AID 1317, 2008; NIH 3T3 STAT1-luciferase reporter; shares compounds with STAT3 inh-1; inhibition, % at 5.7 µM;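 active = inhibition above the mean plus 3 SD of solvent-only control wells, limit set per screening run, cut at about 16% in these data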
# PPC-1 tox = cytotoxicity in PPC-1 cells, confirmation, cytotoxicity control for TRAIL apoptosis potentiator project, cell-based, ATP content luminescence; shares compounds with PPC-1+TRAIL kill; AID 1447, 2008; 1,200 tested, 50% active; cytotoxicity, % at 5 µM; PPC-1 viability, ATPlite luminescence, overnight;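 active = reconfirmed compounds whose average cytotoxicity reaches 50% or more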
# Hits are given with their value; - = inactive; . = no result given.
SMILES,STAT3 act,PPC-1+TRAIL kill,TRAIL sens C8,STAT3 inh-1,STAT1 inh,STAT3 inh-2,NFkB inh STAT3ct,STAT1 inh 2,others
COc1ccc(Cn2c(=O)[nH]c3cc(C(=O)N4CCN(Cc5ccccc5)CC4)ccc3c2=O)cc1,-,-,-,64,-,56,16,-,
N#Cc1ccccc1COc1ccc(/C=C/C(=O)O)cc1,-,-,-,48,-,-,16,-,
Cc1ccc(S(=O)(=O)N(C)C[C@@H]2OCc3cnnn3CCCC(=O)N([C@@H](C)CO)C[C@@H]2C)cc1,.,.,-,.,.,.,.,.,
Nc1ccn([C@@H]2O[C@H](CO)[C@@H](O)[C@@H]2O)c(=O)n1,-,-,-,-,-,.,.,.,
CC1(C)NC(C(=O)O)Cc2c1[nH]c1ccccc21 (stereo not given),-,-,-,-,-,.,.,.,PPC-1 tox=-
Nc1nc(Br)c2c(F)cccc2c1-c1ccccc1,-,-,-,46,-,-,-,-,
Cc1ccccc1S(=O)(=O)N1C(c2ccc(Cl)c(Cl)c2)CC=C(C(=O)O)C1c1cccc(Br)c1 (stereo not given),.,.,-,.,.,.,.,.,
O=C(Cc1cccc(NC(=O)C2CCCN(C(=O)CCc3ccccc3)C2)c1)Nc1ccc(C(=O)N2CCCCC2)cc1 (stereo not given),.,.,-,.,.,.,.,.,
CCN1CCN(/C=N/c2nc3c(s2)CCCC3)CC1,-,-,-,52,-,-,-,-,
O=C(O)c1cc(-c2ccc3c(c2)OCO3)nc2ccccc12,-,-,-,-,-,.,.,.,
Cc1ccc(NC(=O)COc2ccccc2[N+](=O)[O-])nc1,-,-,60,51,-,-,-,-,
O=C(Nc1ccccn1)c1ccc2c(c1)OCCO2,-,.,56,51,-,-,-,-,
COc1cccc(Nc2nc(C(N)Cc3ccc(Cl)cc3)cs2)n1 (stereo not given),.,.,-,.,.,.,.,.,
O=C1Nc2ccc(Br)cc2/C1=C/C(=O)c1ccc2c(c1)OCO2,.,-,-,.,.,.,.,.,
CCOc1ccc(-n2c(-c3ccc(Br)cc3)c[n+]3c2CCCCC3)cc1,-,-,-,60,-,-,-,23,
O=C(Nc1ccc(N2CCOCC2)nc1)c1ccc(C(F)(F)F)cc1,-,-,-,61,-,59,-,-,
Cc1ccc(Nc2nnc(SCC(O)=C(C#N)c3nc4ccccc4[nH]3)s2)c(C)c1,.,.,-,.,.,.,.,.,
O=C(CSc1ccccn1)Nc1cccc([N+](=O)[O-])c1,-,-,-,-,-,.,.,.,
Cn1c2ccc(F)cc2c2ncn(CCN3CCOCC3)c(=O)c21,-,-,-,-,-,.,.,.,
CCc1nn2cc(-c3ccccc3)nc2s1,-,58,71,91,-,69,38,-,PPC-1 tox=57
CCN(CC)C(=O)CN(c1cc2c(cc1OC)oc1ccccc12)S(=O)(=O)c1ccccc1,-,-,-,-,-,.,.,.,PPC-1 tox=-
CCn1c(SCC(=O)N2CCN(c3ccccc3)CC2)nnc1-c1c[nH]c2ccccc12,-,-,-,51,-,-,-,-,
CN(c1ccc(C(=O)N2CCN(Cc3ccc4c(c3)OCO4)CC2)cc1)S(=O)(=O)c1ccccc1,-,-,-,49,-,-,-,-,
Cc1sc2ncnc(NCc3cccs3)c2c1C,-,-,-,48,-,-,-,-,
CC(C)(C)c1ccc(-c2noc(CCC(=O)N3CCOCC3)n2)cc1,-,-,64,51,-,-,-,-,PPC-1 tox=-
SMILES,STAT3 act,PPC-1+TRAIL kill,TRAIL sens C8,STAT3 inh-1,STAT1 inh,STAT3 inh-2,NFkB inh STAT3ct,STAT1 inh 2,others
COc1ccc(N2CCN(c3ccc(NC(=O)C4CCCCC4)cc3C#N)CC2)cc1,-,-,-,-,-,.,.,.,PPC-1 tox=-
COc1ccc(-c2cn3nc4c(nc3n2)CCCC4)cc1,-,-,-,70,-,-,-,-,
Cc1ccccc1NC(=O)c1cnc2ccccn2c1=O,-,59,68,72,-,-,-,-,PPC-1 tox=61
CCN(CC)C(=O)c1cccc(-c2csc(C(NC(C)=O)c3cccc(OC)c3)n2)c1 (stereo not given),.,.,-,.,.,.,.,.,
CCOC(=O)C1=C(Cc2ccc(C)cc2)C(=O)c2ccccc2C1=O,-,-,.,60,-,60,-,-,
O=C(Nc1ccc(N2CCCCC2)cc1)c1ccccc1,-,66,74,66,-,-,-,-,PPC-1 tox=61
CSc1ccccc1NC(=O)CN(C)C(=O)COc1cccc2cccnc12,.,.,-,.,.,.,.,.,
COc1ccc(N=Nc2ccc(O)c3ncccc23)cc1,.,-,-,.,.,.,.,.,PPC-1 tox=-
COc1cc(C(=O)N2CCN(c3ncnc4sc(C)c(C)c34)CC2)cc(OC)c1OC,-,-,-,52,37,45,17,31,
O=C(Nc1ccc(S(=O)(=O)N2CCOCC2)cc1)c1ccc(CN2CCc3ccccc3C2)cc1,-,-,.,83,-,88,42,33,
COc1ccc(-c2cn(-c3ccc(OC)cc3)c3[n+]2-c2ccccc2CC3)cc1,-,-,-,73,-,79,-,23,
CC(C)(C)OC(=O)N1CCC(c2c(C(=O)NCC3CCN(C4CCCC4)C3)cnn2-c2cccc(Cl)c2)CC1 (stereo not given),.,.,-,.,.,.,.,.,
Cc1ccc(C)c(N2CCN(C(=O)Nc3ccc4c(c3)N(C)C(=O)CS4)CC2)c1,-,-,-,45,-,-,15,20,
Cc1cc(NC(=O)c2ccc3c(c2)OCCO3)no1,-,-,87,74,-,-,-,-,
O=C(NCc1ccccc1)c1cccc(COc2ccc3c(c2)CCC3)c1,-,-,-,56,-,45,34,27,
CC(C)(C)S(=O)N1Cc2cc(=O)n(Cc3ccccc3)c(CCO)c2[C@@H]1CCO (stereo not given in full),.,.,-,.,.,.,.,.,
Cc1nn(-c2nc3ccccc3s2)c(N)c1-c1ccccc1,-,-,-,-,-,.,.,.,
COc1ccc(C(=O)N=C2SC3CS(=O)(=O)CC3N2Cc2ccc(F)cc2)cc1 (stereo not given),.,.,-,.,.,.,.,.,
O=C(Nc1ccc(NC(=O)c2ccco2)cc1)c1ccc2c(c1)OCCO2,-,-,-,-,-,.,.,.,
CC1(C)Cc2ccccc2-c2nnc(SCC(=O)N3CCN(c4ccccc4)CC3)n21,-,-,-,44,-,-,-,-,
O=C(CSc1nc2ccccc2c(=O)n1CCCO)NCc1ccccc1,-,-,-,-,-,.,.,.,
CN=C1NN=C(c2cc(C)n(-c3c(C)n(C)n(-c4ccccc4)c3=O)c2C)CS1,-,-,-,-,-,.,.,.,
COc1ccc(-n2ncc3c(NC(C)C)ncnc32)cc1,-,-,-,56,-,-,-,-,
CCOc1ccc(-c2nnc(-c3cccs3)o2)cc1,-,-,-,79,-,-,-,-,

# Assay outcomes: PubChem BioAssay, several laboratories
